In the library only some 2.6% were active in any assay of this set; here they are far more common.
MC4R antag cAMP: human MC4R antagonism in cAMP assay; MC4R-expressing cells, MTII-stimulated cAMP, LANCE TR-FRET; inhibition, % at 6.5 µM; 0.48% of 360,000 active;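 active means inhibition above its plate's cutoff, the mean of tested wells on that plate plus 3 SD, cut at about 29% in these data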;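 further: 0% = Melanotan II alone and 100% = Melanotan II plus saturating MCL0020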
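System – human MC4R-expressing U2OS cells · Also added – Melanotan II · Dosing – one concentration, 6.5 µM nominal · Timing – 30-min compound, 1-h challenge, 1-h detection, room temperature · Measured by – Eu-cAMP/anti-cAMP TR-FRET, emission 671 nm · Replicates – singlicate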
EP2 antag: EP2 receptor (human) inhibition; P43116; C6 glioma cells expressing human EP2, cAMP TR-FRET; cells stimulated with saturating PGE2; inhibition, % at 25 µM; 0.52% of 260,000 active; AID 1422;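 active means percent inhibition above 40 after rounding to a whole number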;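 further: rat C6 glioma host cells with rolipram phosphodiesterase inhibitor present; the protocol text gives 20 µM as final concentration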
Target sequence (P43116 whole entry, looked up): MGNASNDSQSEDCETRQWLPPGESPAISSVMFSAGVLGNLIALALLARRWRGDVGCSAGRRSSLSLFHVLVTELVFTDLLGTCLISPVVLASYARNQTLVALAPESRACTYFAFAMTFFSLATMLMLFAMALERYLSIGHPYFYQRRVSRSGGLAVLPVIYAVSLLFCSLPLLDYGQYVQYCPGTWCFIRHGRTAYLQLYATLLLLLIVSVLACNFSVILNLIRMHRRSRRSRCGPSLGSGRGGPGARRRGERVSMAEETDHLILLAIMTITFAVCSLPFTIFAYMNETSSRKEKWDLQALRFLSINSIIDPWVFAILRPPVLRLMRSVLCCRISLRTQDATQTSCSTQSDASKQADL
EP2 modulator: modulates human prostaglandin E2 receptor EP2 signaling. P43116. EP2-expressing cells, cAMP HTRF FRET, PGE2 co-stimulation. induction, % at 25 µM. AID 940. 0.83% of 260,000 active;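 active means compounds whose cAMP rise, as percent of the full-agonist control response, exceeds 60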;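 further: rat C6 glioma line stably carrying human EP2 under a CMV promoter; the protocol text gives 20 µM as final concentration; 100% = response of wells given 1 µM PGE2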
MC4R ag barr: human MC4R agonism via beta-arrestin | P32245 | U2OS MC4R beta-arrestin complementation, luminescence; percent of melanotan II response, DMSO zero | activation, % at 8.9 µM | 0.98% of 360,000 active;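 active means activation above a per-plate cutoff, the mean activation of sample wells on that plate plus 3 SD, cut at about 8% in these data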
T cell modulator: T cell immune modulation candidate; 2C CD8+ T cell-vesicle binding, flow cytometry; hits give low values; 0.068% of 330,000 active; response (vesicle binding), % at 7 µM;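 active means response, share of CD8 T cells binding vesicles, and their 90th percentile fluorescence all below set limits, cut at about 80% in these data, passing the limit was not always enough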;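 further: values below 100% mean blocked vesicle binding to the CD8+ T cells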
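Read-out – percent CD8+ FL2 mean versus row control · System – murine 2C transgenic CD8+ T lymphocytes · Times – 1.5 h cell–vesicle binding at 37 °C, then 20 min icy labelling · Control set – naked vesicles low, QL9 vesicles with vehicle high · Detection – cytometric PE anti-B7-1 and Alexa647 anti-CD8 signals after 1% paraformaldehyde fixation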
Granule exo inh: lytic granule exocytosis inhibition | TALL-104 LAMP-1 surface exposure, flow cytometry; cells stimulated with thapsigargin and PMA | inhibition, % at 10 µM | 0.66% of 360,000 active | AID 651702;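 active means inhibition above about 55%, limit read from the data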
MC4R barr conf: human MC4R beta-arrestin agonism confirmation; U2OS MC4R beta-arrestin recruitment, luminescence; scaled DMSO 0%, Melanotan II 100%; activation, % at 8.9 µM; 31% of 2,400 active; shares compounds with MC4R ag barr; AID 602192;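 active means mean activation across replicates above the hit cutoff set in the earlier primary screen, cut at about 8% in these data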
MOR DOR agonist: OPRM1-OPRD1 heterodimer agonism counter-screen; shares compounds with MC4R ag barr; U2OS PathHunter beta-arrestin, beta-gal luminescence; percent of deltorphin B response, DMSO zero; activation, % at 9.2 µM; 5.8% of 2,400 active;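 active means mean activation across replicates exceeds the hit threshold derived in the earlier primary screen, cut at about 18% in these data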;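 further: 100% = deltorphin B at 0.9 µM final and 0% = DMSO alone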
Numbers without * were called inactive; i = inactive; · = not tested or not shown.

SMILES | MC4R antag cAMP | EP2 antag | EP2 modulator | MC4R ag barr | T cell modulator | Granule exo inh | MC4R barr conf | MOR DOR agonist
CCOC(=O)C1=NN(C(=O)c2ccc(C)cc2)C(O)(c2ccc(Cl)cc2)C1 (stereo not drawn) | 1.6 | 7.7 | -37.4 | -4.5 | 166.6 | 0.9 | · | ·
Cc1cc(S(=O)(=O)N2CCCCCC2)c(Cl)cc1Cl | 3.1 | 3.7 | 19.4 | -0.9 | 558.0 | 0.0 | · | ·
CCOc1cc(NC(=O)c2cccs2)c(OCC)cc1NC(=O)c1ccco1 | 6.0 | 10.7 | 27.2 | 11.8* | 182.8 | 1.3 | 16.6* | 5.6
O=C(CCN1C(=O)c2ccccc2C1=O)Nc1ccc(-c2cn3ccsc3n2)cc1 | 9.2 | 13.1 | -45.3 | 12.8* | i | -2.0 | -1.0 | 4.3
Cc1ccc(NCC(=O)N/N=C/c2cccc(Oc3ccccc3)c2)cc1 | -0.7 | 4.8 | 16.5 | 23.6* | 471.8 | 22.2 | 3.7 | 3.3
COc1ccc(OC)c(-c2csc(NC(=O)C3CSC4(C)CCC(=O)N34)n2)c1 (stereo not drawn) | -0.9 | · | · | -0.4 | 436.1 | 2.2 | · | ·
O=C(NNc1c(F)c(F)cc(F)c1F)C1CCN(S(=O)(=O)c2ccccc2F)CC1 | 8.3 | · | · | -1.8 | 375.3 | 6.0 | · | ·
Cc1ccc(S(=O)(=O)N2c3ccccc3OCC2c2ccccc2)cc1 (stereo not drawn) | 2.5 | 5.2 | 46.5 | -1.9 | 395.5 | 9.6 | · | ·
CC1CCN(CCCNC(=O)CCc2nnc3n(CCc4ccccc4)c(=O)c4ccccc4n23)CC1 | 0.2 | · | · | 0.2 | 396.5 | 7.6 | · | ·
Cc1ccc(C(=O)N/N=C\c2ccc(-c3ccc(Cl)c(Cl)c3)o2)cn1 | -6.7 | 16.9 | -26.4 | 11.2* | 192.8 | 17.5 | 8.4* | 5.9
COc1ccccc1OCc1ccc(C(=O)N2N=C(C(F)F)CC2(O)C(F)F)o1 (stereo not drawn) | -3.0 | · | -28.9 | 3.9 | 355.3 | -1.7 | · | ·
Cc1sc2ncnc(N3CCC(C(=O)Nc4ccc(C#N)cc4)CC3)c2c1C | 13.0 | · | · | 11.5* | 263.1 | 7.8 | 0.1 | 7.8
Cc1oc(C(C)(C)C)cc1C(=O)Nc1cccc(/C=C\C(=O)O)c1 | 28.4 | 17.4 | -54.7 | 1.2 | 298.8 | -2.0 | · | ·
CC(=O)c1nn(-c2ccccc2)cc1C(=O)c1ccc(C)cc1 | -2.4 | · | · | -1.7 | 748.5 | -9.7 | · | ·
COc1ccc(-c2noc(N3CCC(C(=O)Nc4ccc(OC)c(OC)c4)CC3)n2)cc1 | 6.6 | · | · | 12.9* | 595.1 | -2.0 | -0.2 | 5.0
O=C(COc1ccc(-c2ccccc2)cc1)N/N=C/c1cc(O)ccc1Br | -0.1 | 5.0 | -97.6 | 36.5* | 571.7 | -1.6 | 12.7* | 5.1
O=C(Nc1cc(Cl)ccc1Oc1ccccc1)c1ccccc1F | 17.2 | 10.5 | 45.7 | 0.3 | 225.0 | 2.5 | · | ·
O=C(N/N=C/c1ccc2c(c1)OCO2)c1sc2cc(Cl)ccc2c1Cl | -3.0 | 9.2 | -2.9 | -0.4 | 319.2 | 2.6 | · | ·
N#Cc1ccsc1NC(=O)COC(=O)c1ccc2ccccc2c1 | 14.6 | 6.3 | -33.4 | 17.1* | 230.3 | 13.4 | 3.8 | 4.0
O=C(CSc1ncnc2c1oc1ccccc12)Nc1ccc2c(c1)OCCO2 | 3.4 | 6.1 | 20.6 | 0.3 | 242.3 | -0.6 | · | ·
Fc1ccccc1NC(=S)NC1CCCC1 | -2.2 | · | · | -0.8 | 246.7 | -2.0 | · | ·
Cc1ccc(-c2ccc(=O)n(CC(=O)N3CCN(c4cccc(C)c4)C(C)C3)n2)cc1 (stereo not drawn) | 16.9 | 18.3 | -48.8 | 7.0 | 364.5 | 3.8 | · | ·
C=CCNC(=O)NC(=O)COC(=O)/C(C#N)=C/c1cc(C)n(CCC(C)C)c1C | 3.4 | 7.3 | 5.9 | 10.4* | 615.3 | -0.9 | 6.6 | 9.5
Clc1ccc(-n2ncc3c(NCc4ccc5c(c4)OCO5)ncnc32)cc1 | 6.3 | 14.9 | -4.4 | 10.2* | 301.6 | 1.1 | 2.7 | 6.7
CCCCCCOc1ccc(/C(C)=N/NC2=NCCN2)cc1[N+](=O)[O-] | 4.3 | 4.5 | -39.4 | 14.3* | 149.4 | 18.2 | 11.5* | 10.0
Cc1cc(C)cc(NC(=O)CSc2cc(C(=O)c3nccn3C)c3ccccc3n2)c1 | 14.0 | 8.1 | 17.6 | 9.8* | 225.1 | -9.8 | 2.7 | 8.2

Assay outcomes deposited in PubChem BioAssay by several laboratories.
